Screening data as filed in PubChem BioAssay.
p97 inhibitor – blocks human p97 ATPase activity; hit rate 0.42% among 220,000; AID 1481; P55072; recombinant p97 ATPase, Kinase-Glo ATP luminescence, 3 h; inhibition, % at 8 µM; in the data active = inhibition above about 15%
Target sequence (P55072 whole entry, looked up): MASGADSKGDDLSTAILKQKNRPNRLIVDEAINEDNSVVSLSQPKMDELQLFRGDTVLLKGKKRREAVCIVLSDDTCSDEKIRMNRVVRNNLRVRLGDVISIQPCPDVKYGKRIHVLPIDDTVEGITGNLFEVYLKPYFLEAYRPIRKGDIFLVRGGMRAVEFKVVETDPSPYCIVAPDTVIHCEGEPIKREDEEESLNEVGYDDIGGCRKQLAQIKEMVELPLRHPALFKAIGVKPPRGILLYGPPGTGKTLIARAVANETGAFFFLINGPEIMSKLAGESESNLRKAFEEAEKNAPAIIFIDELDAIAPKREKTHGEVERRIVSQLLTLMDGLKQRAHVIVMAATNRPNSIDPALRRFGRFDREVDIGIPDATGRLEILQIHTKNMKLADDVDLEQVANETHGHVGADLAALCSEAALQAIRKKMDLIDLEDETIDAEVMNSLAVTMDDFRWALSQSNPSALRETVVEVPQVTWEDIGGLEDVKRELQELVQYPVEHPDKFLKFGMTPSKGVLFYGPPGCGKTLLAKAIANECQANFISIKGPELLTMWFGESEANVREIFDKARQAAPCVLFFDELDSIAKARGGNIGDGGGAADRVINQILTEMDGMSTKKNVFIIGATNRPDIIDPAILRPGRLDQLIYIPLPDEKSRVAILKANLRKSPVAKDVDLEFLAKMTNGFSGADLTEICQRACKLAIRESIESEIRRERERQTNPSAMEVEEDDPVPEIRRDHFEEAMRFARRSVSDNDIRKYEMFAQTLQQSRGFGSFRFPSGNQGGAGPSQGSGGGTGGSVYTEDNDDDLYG
Mdm2 ligase inh – Mdm2 E3 ligase (human) inhibition. Q00987. hit rate 0.11% among 210,000. signal enhancement, % at 5 µM. cell-based MDM2 ubiquitination luciferase reporter, 2 h; 0 = plate control, 100 = twice control, blank-subtracted;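 active = signal enhancement of 30% or more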;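 note: luminescence tracks abundance of the self-degrading MDM2-luciferase fusion protein; higher signal means inhibition of MDM2 E3 ligase activity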
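Material: Stable MDM2–luciferase fusion reporter cells | Amount: 2000 cells seeded into each well | Dosing: One concentration, 5 µM, with 0.2% DMSO | Incubation: 4 h cell settling then 2 h compound exposure, 37 °C | Measured by: Luciferase luminescence | Read-out basis: % enhancement relative to plate controls after blank subtraction | Benchmarks: Control and blank well means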
STAT1 activator – activators of IFN-gamma induced STAT1 signaling | hit rate 2.6% among 200,000 | activation (% of control), % at 5.5 µM | NIH 3T3 STAT1-luciferase reporter, luminescence; 100% = IFN-gamma alone, no compound;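 active = activation above the screen-wide mean activation plus 3 SD, cut at about 130% in these data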
Wee1 degr inh – human Wee1 degradation inhibition, primary screen. P30291. HeLa Luc-Wee1K328M stability, luciferase luminescence; 100% = proteasome inhibitor MG132 effect. reporter increase, % at 5 µM. hit rate 1.2% among 220,000. AID 1321;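 active = activation above the mean of all tested compounds plus 3 SD, set per screening run, cut at about 8.8% in these data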;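 note: cells exposed to compound for 20 h before luminescence read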
NF-kB neuron act – NF-kB expression increase, human neuronal cells. NF-kB reporter expression; hits give high values. hit rate 1.6% among 190,000. fold change at 12.5 µM; in the data active = fold change above about 3.3
APP 5'UTR act – activates APP 5'UTR luciferase reporter. SH-SY5Y APP 5'UTR luciferase reporter, luminescence; zero percent = DMSO vehicle wells. activation, % at 2 µM. hit rate 1% among 190,000. AID 1276;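 active = activation above a set limit, based on mean plus 3 SD of controls, cut at about 140% in these data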
STAT1 activ conf – confirmation of STAT1 signaling activators; shares compounds with STAT1 activator; NIH 3T3 STAT1-luciferase reporter, IFN-gamma potentiation, luminescence; 100% = IFN-gamma EC80 alone, no compound; activation (% of control), % at 5.7 µM; hit rate 97% among 1,200;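 active = activation above a set limit carried over from the earlier primary STAT1 screen, cut at about 140% in these data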
NFkB act STAT1ct – activates NF-kappaB, counter-screen to STAT1 activators; shares compounds with STAT1 activator; HEK293T NF-kB luciferase reporter, TNF-alpha stimulated, luminescence; 100% = TNF-alpha with vehicle only; activation (% of control), % at 5.7 µM; hit rate 43% among 1,200;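 active = activation above the mean of solvent-only control wells plus 3 SD, set per campaign, cut at about 130% in these data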;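 note: TNF-alpha given at a submaximal dose yielding about 80% of full reporter signal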
STAT3 act 2 – activates human STAT3, counter-screen to STAT1 activators. hit rate 46% among 1,200. shares compounds with STAT1 activator. U3A cells STAT3-luciferase reporter, IL-6, luminescence; cells lack STAT1; 100 = IL-6 alone, no compound effect. activation (% of control), % at 5.7 µM;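 active = activation above the solvent-only control well mean plus 3 SD, set per plate batch, cut at about 110% in these data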;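 note: higher means more STAT3 reporter activation so hits are non-selective activators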
Numbers stand for hits; i = inactive; nt = not tested or not shown. Shown are actives, neighbours in structure and some others; about 4.6% of the full set was active somewhere.

SMILES	p97 inhibitor	Mdm2 ligase inh	STAT1 activator	Wee1 degr inh	NF-kB neuron act	APP 5'UTR act	STAT1 activ conf	NFkB act STAT1ct	STAT3 act 2
CC(=O)Nc1ccc(N=Nc2ccccc2)cc1	i	i	152	i	5.3	i	188	i	i
O=S(=O)(c1cccc(F)c1)N1CCN(C(=S)NCc2ccccc2)CC1	i	i	i	i	i	i	nt	nt	nt
CCS(=O)(=O)c1ccc(O)c(NC(=O)Nc2ccccc2OC)c1	i	i	nt	i	nt	nt	nt	nt	nt
O=[N+]([O-])c1cccc(-c2cn3ccccc3n2)c1	i	i	153.1	i	5.46	i	206.1	140.9	114.7
NNC(=S)NCc1ccco1	i	i	nt	i	nt	nt	nt	nt	nt
CC(C)CC1(C)NC(=O)N(CC(=O)Nc2cccc(S(=O)(=O)N(C)c3ccccc3)c2)C1=O (centres undefined)	i	i	i	i	i	i	nt	nt	nt
CC(=O)Nc1cccc(/C(C)=N/NC(=O)c2cc(-c3ccncc3)nc3ccccc23)c1	i	i	nt	i	nt	nt	nt	nt	nt
N/C(=N\OC(=O)CCn1cccc(C(F)(F)F)c1=O)c1ccc(Cl)cc1	i	i	nt	i	nt	nt	nt	nt	nt
COc1cc(CNc2cccc(C(=O)O)c2)cc(Br)c1OCC(=O)NC(C)(C)C	i	i	i	i	i	i	nt	nt	nt
CCCCNC(=O)C(C#N)c1nc2ccccc2nc1N1CCCC1 (centres undefined)	i	i	i	i	i	i	nt	nt	nt
CC(=O)c1ccc(NC(=O)c2noc3c2CCCCC3)cc1	i	i	151	i	5	161	223	i	i
CC1(C(=O)O)CCC(C(=O)N2CCCCC2)C1(C)C (centres undefined)	i	i	i	i	i	i	nt	nt	nt
Cc1cc(CNC(=O)C(C)Cc2ccccc2)nn1C (centres undefined)	i	nt	i	i	i	i	nt	nt	nt
N#CC1=C(SCC(=O)c2ccccc2)NC2=C(C(=O)CCC2)C1c1ccco1 (centres undefined)	i	i	155.7	9.8	i	i	165.7	i	i
O=C(/C=C/Nc1ccc(Oc2ccccc2Cl)cc1)c1ccco1	i	i	155.2	i	6.21	i	177.8	143.8	135.1
Nc1nc(-c2ccc3ccccc3c2)cs1	i	i	169	i	6.3	i	195	134	i
COc1cc(/C=N/O)ccc1OCc1ccccc1Cl	i	i	182	i	7.2	186	191	i	120
O=C(CCN1CCOCC1)c1ccc2c(c1)OCCO2	i	i	i	i	i	i	nt	nt	nt
Nc1ccn(Cc2ccccc2)n1	i	i	i	i	i	i	nt	nt	nt
Cc1ccc(SCc2nc(-c3ccccc3)no2)cc1	i	i	i	i	i	i	nt	nt	nt
Cc1cc(C)c2cc3c(N)c(C(=O)N4CCc5ccccc5C4)sc3nc2c1	i	i	i	i	i	i	nt	nt	nt
CCC(=O)Nc1nc2ccc3sc(C)nc3c2s1	i	i	168.4	i	i	i	189.0	i	143.1
O=C(OCc1cc(=O)n2cc(Br)ccc2n1)C1COc2ccccc2O1 (centres undefined)	i	i	i	i	i	i	nt	nt	nt
COc1ccc(/C=N/NC(=O)c2[nH]ncc2Br)c(OC)c1	i	i	155	i	i	i	162	i	114
COc1ccc(/C(C)=N/Nc2ccc(C(=O)O)cc2)cc1OC	i	nt	156.6	i	5.97	158.4	189.8	i	119.2
SMILES	p97 inhibitor	Mdm2 ligase inh	STAT1 activator	Wee1 degr inh	NF-kB neuron act	APP 5'UTR act	STAT1 activ conf	NFkB act STAT1ct	STAT3 act 2
O=C(NN=C1CCCC1)c1cccs1	i	i	156	i	i	i	i	i	i
Nc1nn(-c2ccccc2)c(N)c1N=Nc1ccccc1F	i	i	219	i	14	181	306	i	i
Cc1ccc(/C=C(\C#N)c2nc3ccccc3[nH]2)s1	i	i	162	i	6.1	215	222	137	i
N#CCCN1CCCc2cc(N=Nc3ccc(C(F)(F)F)cc3)ccc21	i	i	nt	i	nt	nt	nt	nt	nt
CCOc1ccccc1-c1nc(-c2ccc(C)nc2OC)no1	i	i	153	9.5	i	i	167	i	114
NS(=O)(=O)c1ccc2nc(NC(=O)c3ccncc3)sc2c1	i	i	i	i	nt	i	nt	nt	nt
CCc1ccc(/C=N/NC(=O)c2c[nH]c3ccccc23)s1	i	i	153.5	i	i	i	188.5	i	115.1
O=C(NC(=S)Nc1nc2c(ccc3ccccc32)s1)c1cccs1	i	i	i	i	i	i	nt	nt	nt
O=C(/C=C/c1ccc(F)cc1)Nc1nc2ccccc2[nH]1	i	i	154	10	i	161	189	i	i
O=C(COC(=O)c1ccc(NS(=O)(=O)c2ccc(F)c(F)c2)cc1)NCC1CCCO1 (centres undefined)	i	nt	i	i	i	i	nt	nt	nt
O=c1[nH]c2ccccc2nc1/C=C/c1ccc(F)cc1	i	i	159	i	i	i	166	i	i
O=C(COC(=O)c1cc[n+]([O-])cc1)NCc1ccccc1Cl	i	i	i	i	i	i	nt	nt	nt
O=S(=O)(CC(CN1CCCCC1)N1CCCCC1)c1ccc2ccccc2c1 (centres undefined)	i	i	i	i	i	i	nt	nt	nt
Cc1nnc(SCC(=O)N(C)C2CCCCC2)s1	i	i	i	i	i	i	nt	nt	nt
COc1cccc(-c2noc(-c3cccnc3)n2)c1	i	i	159	i	5.5	i	188	i	121
O=c1oc2ccccc2cc1-c1nnc(NCc2ccco2)s1	i	i	154.4	i	5.36	147.4	188.1	139.0	111.6
COc1cccc(C(=O)Nc2cc3c(cc2Cl)OCCCO3)c1	i	i	160	i	4.3	136	175	i	i
CN1N=C(/C=C/c2ccccc2)CCC1=O	i	i	i	i	i	i	nt	nt	nt
CC(=O)c1cccc(Nc2ccc(-c3ccccc3F)nn2)c1	i	i	152.1	i	i	i	178.8	i	i
COc1ccc(-n2ncc3c(NC(C)C)ncnc32)cc1	i	i	151	i	4	151	246	i	i
CCN(CC)CCOC(=O)c1ccc(NC(=O)c2cn(-c3ccccc3)nc2-c2cccs2)cc1	i	i	155	i	i	i	i	i	i
COCCNC(=S)NCCc1ccc(Cl)cc1Cl	i	i	i	i	i	i	nt	nt	nt
CC(=O)Nc1ccc(SCC(=O)Nc2ccc(Cl)cn2)cc1	i	i	i	i	i	i	nt	nt	nt
Cc1csc2nc(CSc3ccc(Cl)cc3)cn12	i	i	153	i	6	149	198	135	i
